According to ChEMBL document CHEMBL1155724, “Novel cytotoxic annonaceous acetogenins from Annona muricata” (J Nat Prod, 2001):
In brackets after ≈: the same amount, converted by molar mass.

Legend:
[1] = Cytotoxicity against human HepG2(2.2.15) cells after 12 days by methylene blue colorimetric method; format: functional, cell-based; conditions: HepG2 2.2.15, 288 h
How it was run: (§1)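 Hep G2 and HBV-transfected Hep G2 (Hep 2,2,15) cells were grown in RPMI 1640 or DMEM with 10% FCS, 100 units/mL penicillin and 100 µg/mL streptomycin, at 37 °C in humidified 5% CO2. Viability was measured by methylene blue staining, read at 592 nm. IC50 is the concentration giving 50% lower absorbance than drug-free controls.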

[2] = tested on: HepG2; experiment: Cytotoxicity against human HepG2 cells after 12 days by methylene blue colorimetric method; format: functional, cell-based; conditions: HepG2, 288 h; how it was run: as §1

Compound	IC50 [1]	IC50 [2]
COc1cccc2c1C(=O)c1c(O)c3c(c(O)c1C2=O)C[C@@](O)(C(=O)CO)C[C@@H]3O[C@H]1C[C@H](N)[C@H](O)[C@H](C)O1 [DOXORUBICIN]	0.45 µg/mL (≈ 0.828 µM)	–
CCCCC(O)C(O)C/C=C\CC[C@H](O)[C@@H]1CC[C@@H](CCCCCCCCCCCC[C@@H](O)CC2=C[C@H](C)OC2=O)O1 (stereo partly specified) [MURICIN F]	0.00386 µg/mL (≈ 0.00649 µM)	0.0428 µg/mL (≈ 0.0719 µM)
CCCCCCCC(O)C(O)CC[C@H](O)[C@@H]1CC[C@H](CCCCCCCCCCCC[C@@H](O)CC2=C[C@H](C)OC2=O)O1 (stereo partly specified) [MURICIN C]	0.00387 µg/mL (≈ 0.00648 µM)	–
CCCCCCCCCCCCCC[C@@H](O)[C@H]1CC[C@H]([C@H](O)CC[C@H](O)CCCCCCCC2=C[C@H](C)OC2=O)O1 [LONGIFOLICIN]	0.0049 µg/mL (≈ 0.00844 µM)	0.000404 µg/mL (≈ 0.000695 µM)
CCCCCC(O)C(O)CCCCCC[C@@H](O)[C@H]1CC[C@H](CCCCCCCCCC[C@@H](O)CC2=C[C@H](C)OC2=O)O1 (stereo partly specified) [MURICIN A]	0.00513 µg/mL (≈ 0.00859 µM)	–
CCCCCCCCCCCC[C@@H](O)[C@H]1CC[C@H]([C@H](O)CCCC[C@H](O)CCCCCCCC2=C[C@H](C)OC2=O)O1 [COROSSOLINE]	0.234 µg/mL (≈ 0.403 µM)	0.353 µg/mL (≈ 0.608 µM)
CCCCCC(O)C(O)CCCCCC[C@H](O)[C@@H]1CC[C@H](CCCCCCCCCC[C@H](O)CC2=C[C@H](C)OC2=O)O1 (stereo partly specified) [MURICIN B]	0.00429 µg/mL (≈ 0.00719 µM)	–
CCCCCCCCCCCC[C@@H](O)[C@H]1CC[C@@H]([C@@H](O)CCCCC(=O)CCCCCCCC2=C[C@H](C)OC2=O)O1 [COROSSOLONE]	0.284 µg/mL (≈ 0.491 µM)	0.48 µg/mL (≈ 0.829 µM)
CCCCCCCCCCCCC(O)C(O)CCC(O)C1CCC(CCCCCCC[C@@H](O)CC2=C[C@H](C)OC2=O)O1 (mixture of isomers) [MURICATETROCIN A/B]	0.00483 µg/mL	0.0495 µg/mL
CCCCCCCC(O)C(O)CC[C@H](O)[C@@H]1CC[C@@H](CCCCCCCCCC[C@@H](O)CC2=C[C@H](C)OC2=O)O1 (stereo partly specified) [MURICIN D]	0.048 µg/mL (≈ 0.0844 µM)	0.00066 µg/mL (≈ 0.00116 µM)
